Laboratory results taken from ChEMBL document CHEMBL1139843, “Novel sulfamide analogs of oleoylethanolamide showing in vivo satiety inducing actions and PPARalpha activation” (J Med Chem, 2007).
The source made the active and inactive calls. The rule behind the calls is not given here.

What was measured:
[1] = target: T1, Peroxisome proliferator-activated receptor alpha (Homo sapiens) (UniProt Q07869); assay: Agonist activity at human PPARalpha expressed in MCF7 cells transfected with co-activator TIF2 by luciferase reporter gene assay at 1 uM; assay type: functional, cell-based
T1 sequence (whole entry): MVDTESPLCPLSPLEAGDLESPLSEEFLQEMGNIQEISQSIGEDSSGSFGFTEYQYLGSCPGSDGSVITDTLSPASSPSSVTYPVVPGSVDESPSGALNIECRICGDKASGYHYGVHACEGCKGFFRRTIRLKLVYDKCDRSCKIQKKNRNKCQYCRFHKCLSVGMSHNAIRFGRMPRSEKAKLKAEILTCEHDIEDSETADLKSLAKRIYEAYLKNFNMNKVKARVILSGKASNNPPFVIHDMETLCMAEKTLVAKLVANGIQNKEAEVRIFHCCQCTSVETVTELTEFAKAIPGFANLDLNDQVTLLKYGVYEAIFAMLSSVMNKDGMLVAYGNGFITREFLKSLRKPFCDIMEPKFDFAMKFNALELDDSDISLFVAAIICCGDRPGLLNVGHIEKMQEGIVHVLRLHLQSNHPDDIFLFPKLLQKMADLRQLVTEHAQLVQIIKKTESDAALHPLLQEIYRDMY
Outline: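 MCF-7 cells grown overnight in phenol red-free DMEM with 5% charcoal-treated FBS. Transfected with DOTAP liposomes carrying human ACO PPRE-luciferase reporter, wild-type hPPARalpha and full-length TIF2. Ligand or DMSO added 4 h after transfection, with medium topped up with charcoal-treated FBS. Cells lysed 16 h later. Luciferase normalized to protein, relative to DMSO-treated cells without overexpression; mean ± SD, n = 3-6.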

[2] = target: T2, Peroxisome proliferator-activated receptor alpha (Homo sapiens, UniProt Q07869); assay: Activation of human PPARalpha by GST pull down assay
T2 sequence (Q07869 whole entry): T1 sequence (whole entry)
Outline: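 GST or GST-TIF2 Sepharose beads, pre-blocked with 1 µg/µl BSA, incubated with 20 ng in vitro translated [35S]-labeled PPARalpha with or without compound. Unbound translated protein washed off with immunoprecipitation buffer, then bound receptor detected.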

Rattus norvegicus [3] = assay: Reduction in food intake in Wistar rat at 0.03 to 3 mg/kg, ip
Rattus norvegicus [4] = assay: Reduction in body weight of Wistar rat at 1 mg/kg, ip after 8 days; assay type: functional, organism-based; parameters: dose 1 mg/kg
Outline: (§1)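 Normal Wistar rats, free-feeding, dosed 1 mg/kg i.p. daily for 8 days at dark-period onset. Compound suspended in Tween 80/saline. Body weight and plasma triglycerides compared with vehicle-treated rats; means ± SEM, n = 3-6, ANOVA.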

Rattus norvegicus [5] = assay: Reduction in food intake in obese Zucker rat at 1 mg/kg, ip after 11 days; assay type: functional, organism-based; parameters: dose 1 mg/kg
Outline: (§2)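 Genetically obese Zucker (fa/fa) rats, free-feeding, given 1 mg/kg i.p. daily for 11 days at dark-period onset, in Tween 80/saline. Cumulative relative weight gain (g/kg body weight, from day 1) and food intake compared with vehicle; means ± SEM, n = 3-6, ANOVA.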

Rattus norvegicus [6] = assay: Reduction in plasma triglycerides in Wistar rat at 1 mg/kg, ip after 8 days; assay type: functional, organism-based; parameters: dose 1 mg/kg; outline: as §1
Rattus norvegicus [7] = assay: Reduction in body weight gain in obese Zucker rat at 1 mg/kg, ip after 11 days; assay type: functional, organism-based; parameters: dose 1 mg/kg; outline: as §2

SMILES | Activity [1] | EC50 [2] [µM] | also measured
Cc1cccc(Nc2cc(Cl)nc(SCC(=O)O)n2)c1C | Active |  | 
CCCCCCCCCCCCCCCCNS(=O)(=O)NCCC |  | 21 | 
CCCCCCCC/C=C\CCCCCCCC(=O)NCCO [OLEOYLETHANOLAMIDE] | Active | 0.11 | 
CCCCCCCC/C=C\CCCCCCCCNS(=O)(=O)NCCC |  | 11 | 
CCCCCCCCCCCCCCCCCCNS(N)(=O)=O | inactive | > 10000 | Activity (Rattus norvegicus [3]): Active
CCCCCCCCCCCCCCCCCCNS(=O)(=O)NCCC | Active | 0.1 | Activity (Rattus norvegicus [4]): Active; Activity (Rattus norvegicus [5]): Active; Activity (Rattus norvegicus [6]): Active; Activity (Rattus norvegicus [7]): Active
CCCCCCCCCCCCCCCCNS(N)(=O)=O |  | > 10000 | 
CCCCCCCC/C=C\CCCCCCCCNS(N)(=O)=O |  | 0.524 | 
